# Hits are enriched below; roughly 3% of the tested compounds scored in any of these assays.
# T cruzi inh: blocks replication of Trypanosoma cruzi | AID 1885 | inhibition, % (no concentration beside the values) | T. cruzi beta-gal in NIH3T3, luminescence, 90 h | hit rate 1.4% among 300,000;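 active = mean inhibition across valid replicates above about 55%, limit read from the data; inconclusive = mean below that limit but half or more replicates reach it; inactive = mean below it, under half of replicates reach it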;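 also: signal also drops with host cell toxicity which is not excluded here; 0% = plate median of DMSO wells and 100% = zero luminescence signal; higher percent means less beta-gal luminescence so fewer parasites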
#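 Assay system: NIH/3T3 fibroblasts plus reporter T. cruzi. Amount: NIH/3T3 cells, 5,000 per well. Buffer or medium: DMEM, 2% fetal bovine serum. Doses: compound pinned at 50 nL/well, DMSO. Schedule: ≥90 h infection period, 3 h prior cell attachment. Signal: luminescent β-galactosidase signal after 60 min lysis. Read-out: parasite load inhibition, %.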
# HSF1 activator: increases HSF-1 driven luciferase reporter signal. activation, % at 9 µM. hit rate 1.7% among 300,000. NIH3T3-HGL HSF-1 luciferase reporter, MG132, 8 h; 100% = twice DMSO control signal;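 active = mean replicate activation of at least 50% with a set share of replicates each reaching 50%; inconclusive = only one of those two conditions met; inactive = mean below 50% and too few replicates reaching it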;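 also: 0% = median of the neutral control wells and 100% = twice that signal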
# PfHsp90 set2: reduces growth (ATP signal) of yeast expressing P. falciparum Hsp90; S. cerevisiae expressing PfHsp90, BacTiter-Glo ATP, 48 h; yeast lacking PDR1 and PDR3 efflux regulators; inhibition, % at 9.4 µM; hit rate 0.32% among 310,000;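 active = every replicate shows inhibition above about 80%, whatever the replicate mean, limit read from the data; inconclusive = mean inhibition reaches the set limit but some replicate falls short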;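 also: 0% = DMSO neutral controls and 100% = 20 µM radicicol positive controls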
# PvdQ acylase: blocks Pseudomonas aeruginosa PvdQ acylase activity; AID 488965; hit rate 0.063% among 340,000; inhibition, % at 10 µM; purified PvdQ acylase, fluorescence plate reader; in the data active = inhibition above about 30%, passing the limit was not always enough; inconclusive = no clear call, values can overlap the other calls;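 also: 0% = vehicle neutral wells and 100% = reference inhibitor wells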
# N-glyco inh: blocks N-linked glycosylation in D54 reporter cells; D54 ERlucT glycosylation luciferase reporter, 24 h; percent of 100 nM tunicamycin response; reporter increase, % at 12.5 µM; hit rate 0.23% among 360,000; AID 588692;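 active = mean luciferase reporter signal, scaled so untreated is 0 and the glycosylation-blocking control 100, at or above a set limit in every replicate; inconclusive = mean reaches the limit but not every replicate does; inactive = mean below the limit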;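 also: luciferase carries N-glycosylation sites so blocking glycosylation raises the light; 0% = median of neutral control wells and 100% = median of 100 nM tunicamycin wells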
# CaV13 ICDI inh: Primary screen for inhibitors of IQ motif and Ca2+-dependent inactivation inhibitor domain binding in CACNA1D, Förster resonance energy transfer in living cells, …; hit rate 0.098% among 340,000; inhibition, % at 12.3 µM; AID 743397; HEK cells, CFP/YFP FRET ICDI-IQ, plate reader, 10 min; percent FRET-ratio fall versus neutral wells;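 active = mean replicate inhibition of at least 30% and at least 1% of replicates passing that level; inconclusive = only one of the two criteria is met; inactive = neither criterion is met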;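 also: 0% = median of the neutral control wells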
# * hit, by the source's call; ? = inconclusive; · = no result given.
SMILES,T cruzi inh,HSF1 activator,PfHsp90 set2,PvdQ acylase,N-glyco inh,CaV13 ICDI inh
CCN1CCCc2cc(CN(CCN3CCOCC3)C(=S)Nc3ccccc3C)ccc21,35.4,-2.8,14.1,-12.8,-3.6,2.8
COC(=O)C1=C(C)N(C)C(=NCc2cccc(C(F)(F)F)c2)NC1c1cccc(F)c1 (stereo not given),·,·,·,·,·,-4.5
O=[N+]([O-])c1cc(Br)c(OCc2nnc(-c3ccccc3)o2)c(Br)c1,67.2*,-4.3,15.1,-9.2,1.7,-7.0
C=CCNC(=S)N(C)[C@H]1C[C@H]2c3cc(-c4ccccc4C)ccc3CCN2C[C@H]1[C@H](C)O,·,·,·,·,·,-4.8
CS(=O)(=O)c1cc(C(=O)O)cc(NCc2ccccc2)c1Oc1ccccc1,·,·,·,·,-0.9,-18.2
Nc1[nH]c(C(=O)c2ccccc2)c(-c2ccccc2C(F)(F)F)c1C(=O)c1c[nH]c2ccccc12,·,·,·,·,·,-16.6
COCCNc1nc(Nc2ccc(C)cc2C)c2sccc2n1,·,·,·,·,14.0,-6.4
O=S(=O)(Nc1ccc(-c2csc(-c3ccccc3)n2)cc1)c1ccccc1,33.3,42.4,71.5,-9.6,-1.8,-4.6
COc1ccc(-n2nc([N+](=O)[O-])c(=NCCc3ccc(Cl)cc3)n2O)cc1,66.8*,29.2,-48.9,-5.7,3.0,-10.5
O=C(Nc1ccc(-n2ccc(C(F)(F)F)n2)cc1)Nc1cccc(Cl)c1,62.1*,11.6,4.4,2.3,-5.5,0.7
Clc1cc(Br)ccc1OCCOCCN1CCCC1,59.5*,-5.5,30.8,1.3,0.4,-2.4
CCCCNC(=O)c1nc(C2CCN(S(=O)(=O)c3ccccc3C(F)(F)F)CC2)oc1-c1cccc(C(F)(F)F)c1,·,·,·,·,-2.7,-3.3
COc1ccc2nc3sc(C(=O)NCc4cccs4)c(N)c3cc2c1,9.4,54.7*,·,·,·,-7.5
CCNS(=O)(=O)c1ccc(CCC(=O)NCc2ccc3c(c2)OCO3)cc1,6.7,53.8*,18.1,-16.9,0.6,-21.4
CN(N=Cc1ccc2c(c1)OCO2)C(=O)c1ccccc1N,·,·,·,·,·,-13.2
CC(=O)Nc1ccc(C(=O)Nc2cc(C(F)(F)F)ccc2-n2cnc3ccccc32)cc1,-7.8,-8.6,12.1,6.1,2.2,-4.4
CN(CC(=O)Nc1cccc(Cl)c1)S(=O)(=O)/C=C/c1ccccc1,·,·,·,·,-1.3,-6.5
COC(=O)C1=C(C)N(Cc2cccc(C(F)(F)F)c2)C(=NCc2cc(OC)c(OC)c(OC)c2)NC1CCc1ccccc1 (stereo not given),·,·,·,·,·,-2.0
O=C(NNC1=Nc2cccc3cccc1c23)c1ccc(Br)cc1,62.0*,-13.4,28.1,-6.0,1.5,-8.5
CCOc1cc(/C=N/Nc2ncnc(Cl)c2N)ccc1O,-8.4,-4.5,-24.3,13.0,4.5,-5.9
CCCc1ccc(-c2cc(C(=O)N/N=C/c3ccc([N+](=O)[O-])o3)c3ccccc3n2)cc1,61.1*,-31.0,-8.7,-16.4,9.1,·
Brc1ccc(-c2nnc(-c3ccccc3)c(N3CCSCC3)n2)cc1,26.4,125.9*,·,-23.9,-3.7,-4.4
COc1nc(Nc2cccc(C(F)(F)F)c2)nc(OC)n1,9.8,58.8*,30.9,-16.6,2.5,-4.4
C[C@@H]1CN([C@@H](C)CO)C(=O)CCCn2cc(nn2)CO[C@H]1CN(C)C(=O)Nc1cccc(F)c1,·,·,·,·,·,-7.6
Cc1ccc[n+](CC(=O)Nc2cc(C(F)(F)F)ccc2Cl)c1,-17.9,-14.8,15.7,-11.1,1.3,·
SMILES,T cruzi inh,HSF1 activator,PfHsp90 set2,PvdQ acylase,N-glyco inh,CaV13 ICDI inh
O=C(Nc1ccc(N2CCOCC2)cc1)c1ccc([N+](=O)[O-])o1,6.0,145.9*,-67.4,-11.0,16.0,-3.3
N#Cc1c(NCCN)nc(-c2ccco2)c2c1CCCC2,8.0,10.7,4.6,-19.4,32.9*,-2.0
COc1cc(NC(=O)N2CCc3nc(NCc4cccc(Oc5ccccc5)c4)ncc3C2)cc(OC)c1OC,·,·,·,·,23.1,-12.2
CCN(CC)Cc1c(O)c(Cl)cc2c(C)cc(=O)oc12,-4.1,-12.8,2.8,-74.4,-0.6,35.3*
O=C(Nc1ccc(F)cc1)c1ccccc1,-24.3,64.6*,19.4,-7.8,-1.4,-9.7
CC(C)C(=O)Nc1cccc(NC(=S)NC(=O)c2ccccc2Cl)c1,-4.5,20.1,8.8,3.0,8.9,-4.1
O=S1(=O)c2cccc3cccc(c23)N1Cc1nnc(-c2ccccc2Br)o1,3.7,73.4*,3.3,-11.6,-0.6,-5.0
CCc1nc2c(OCC(=O)c3ccc(Cl)cc3Cl)cccn2c1N(C)C(=O)c1cccs1,·,·,·,·,-2.8,-11.7
CCCCOc1ccc(N2C(=O)CC(N(O)c3ccccc3)C2=O)cc1 (stereo not given),-10.7,107.0*,·,-8.2,6.3,-5.3
COc1ccc(N2C(=O)CC(Sc3nnnn3-c3ccc(F)cc3)C2=O)cc1 (stereo not given),22.5,70.2*,28.6,-11.1,-0.9,-4.5
N#C/C(=C/c1ccc(C(=O)O)cc1)C(=O)Nc1ccccc1,-8.9,-0.2,-4.2,-6.0,1.7,-0.4
CN(C)S(=O)(=O)c1cccc(NC(=O)c2cnccn2)c1,-15.9,0.0,·,·,·,·
CCCCCCCn1c2c(c(=N)c3c1CCC3)CCCC2,58.7*,7.1,17.3,-11.8,12.1,-18.5
COc1cc(C(C(=O)NC(C)(C)C)N(Cc2ccccc2)C(=O)c2cnccn2)cc(OC)c1OC (stereo not given),-9.9,5.0,14.5,-6.7,1.5,·
CCOc1cc(CNCCCN2CCOCC2)cc(Cl)c1OCC(=O)NC(C)(C)C,51.2,2.9,0.1,-17.4,-0.3,-20.5
CCOC(=O)C1=C(C)NC(C)=C(C(=O)OCC)C1/C=C/c1ccccc1OC,39.6,66.6*,15.0,-22.4,7.2,-26.9
COc1ccc(-c2cc(C(=O)NCc3cccs3)no2)cc1,-0.1,22.0,-33.3,-7.7,-3.7,0.5
COc1cc(C(=O)COC(=O)c2ccncc2)cc(OC)c1OC,·,·,·,8.9,1.0,-6.9
O=C(COc1ccccc1)NC(=S)Nc1ccc2c3c(cccc13)CC2,-4.1,9.0,·,8.5,2.8,-1.9
CN(Cc1cccc(F)c1)C(=O)CNS(=O)(=O)c1ccc2ccccc2c1,8.0,63.1*,-2.9,-16.2,-2.8,-2.9
COc1ccc(OC)c2sc(N3CCN(C(=O)c4ccc([N+](=O)[O-])s4)CC3)nc12,66.7*,32.5,40.9,-3.1,3.6,-5.4
O=[N+]([O-])c1cccc(/C=C/c2ccncc2)c1,47.8,-6.6,16.7,-2.5,0.7,-4.9
Cc1ccc(S(=O)(=O)N2CCCN(C(=O)c3ccc(-n4nccc4C)cc3)CC2)cc1,·,·,7.2,-3.4,1.4,-6.0
COC(=O)[C@]12C[C@H](CC(=O)N3CCOCC3)C(=O)N(Cc3ccc4c(c3)OCO4)C1=C[C@H](COCc1ccccc1)O[C@@H]2C,·,·,·,·,·,-9.2
